The source made the active and inactive calls. The calls are words filed in the database; no cut-off is given here.
Tests used:
[1] = tested on: A549; assay: Cytotoxicity in human A549 cells incubated for 6 to 48 hrs by MTT assay; type: functional, cell-based
Procedure, shortened: (§1)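 HeLa, A549 or NIH3T3 cells (15.0 × 10³/well) were grown 24 h to 70% confluency. Ligand was applied at various concentrations in 0.2% FBS for 6 or 48 h at 37 °C. Medium was then replaced with DMEM/10% FBS and growth continued 42 h. MTT was added for 4 h and formazan dissolved in DMSO. Absorbance read at 595 nm, in triplicate, viability normalized to untreated cells.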

[2] = tested on: Nucleic Acid; assay: Binding affinity to human d[G3(T2AG3)3] G-quadruplex DNA assessed as change in melting temperature at 20 uM in KCl buffer using compound which is heated to 90 degC for 5 mins followed by slow cooling; type: nucleic-acid assay
Procedure, shortened: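 Hum21 (2 μM) was folded in KCl buffer (10 mM Tris-HCl, 100 mM KCl, 0.1 mM EDTA) with ligand present at r = 10, by heating to 90 °C for 5 min and cooling slowly. CD melting was read at 266 nm. ΔTm is taken against free G4DNA, mean of two experiments.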

[3] = tested on: Nucleic Acid; assay: Binding affinity to human d[G3(T2AG3)3] G-quadruplex DNA assessed as change in structure in CD spectral profile in LiCl buffer by CD spectroscopy; type: nucleic-acid assay
Procedure, shortened: (§2)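 Hum21 G4DNA (4 μM strand) was preformed in 10 mM Tris-HCl with 100 mM LiCl and 0.1 mM EDTA, pH 7.4. It was then titrated with ligand and CD spectra were recorded.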

[4] = tested on: NIH3T3; assay: Cytotoxicity in mouse NIH/3T3 cells incubated for 6 to 48 hrs by MTT assay; type: cell-based; procedure, shortened: as §1
[5] = target: Telomerase reverse transcriptase (Homo sapiens, UniProt O14746); assay: Inhibition of telomerase extracted from human A549 cells by TRAP-LIG assay; type: cell-free
Procedure, shortened: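 Three-step TRAP-LIG assay with A549 protein extract (500 ng/sample) and TS primer in TRAP buffer (pH 8.3, 68 mM KCl), ligand at 5–60 μM. Elongation ran at 30 °C for 10 min. Ligand was then removed on a spin column. PCR with ACX primer ran 30 cycles. Products were resolved on 10% PAGE and read by phosphorimager. IC50 is the mean of three experiments.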

[6] = tested on: HEK293; assay: Cytotoxicity in HEK293 cells incubated for 6 to 48 hrs by MTT assay; type: cell-based; details: human
Procedure, shortened: (§3)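 HEK293 and HEK293T cells were seeded at 8.0 × 10³/well and run as in the short-term MTT protocol: treatment in 0.2% FBS, then medium change and 595 nm formazan read-out. Figure data reflect 48 h exposure, six replicates per point.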

[7] = tested on: Nucleic Acid; assay: Induction of topology changes in human d[G3(T2AG3)3] G-quadruplex DNA in 100 uM KCl buffer by EMSA method; type: nucleic-acid assay; details: in the assay text read “100 mM KCl” for “100 uM KCl”
Procedure, shortened: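 5′-32P-labelled Hum21 G4DNA (5 μM) was used under two conditions. In one, it was preformed in 100 mM KCl and then given ligand (25 μM). In the other, it was folded with ligand (15–60 μM) by heating at 90 °C for 5 min and slow cooling in 100 mM KCl. Samples were run on native polyacrylamide gel with a dT20 mobility marker.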

[8] = tested on: Nucleic Acid; assay: Ratio of Kapp for human d[G3(T2AG3)3] G-quadruplex DNA to Kapp for calf thymus duplex DNA; type: nucleic-acid assay
Procedure, shortened: (§4)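 UV–vis absorption titration of ligand with preformed Hum21 G4DNA, or with calf thymus duplex DNA. Hypochromicity data were converted to Scatchard plots, and the apparent association constant was obtained by linear fitting.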

[9] = tested on: Nucleic Acid; assay: Binding affinity to human d[G3(T2AG3)3] G-quadruplex DNA in LiCl buffer by CD spectroscopy; type: nucleic-acid assay; procedure, shortened: as §2
[10] = tested on: Nucleic Acid; assay: Binding affinity to human d[G3(T2AG3)3] G-quadruplex DNA in LiCl+ Na+ buffer by CD spectroscopy; type: nucleic-acid assay
Procedure, shortened: (§5)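 CD titration of preformed Hum21 G4DNA (4 μM) in 100 mM LiCl, 10 mM sodium cacodylate, 0.1 mM EDTA, pH 7.4. Ligand was added stepwise from 0 to 160 μM in 20 μM steps. Peaks at 250 and 295 nm and the induced CD band were monitored.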

[11] = tested on: HeLa; assay: Cytotoxicity in human HeLa cells at 4 uM up to 15 days by […]; type: functional
Procedure, shortened: (§6)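 Long-term proliferation: HeLa, A549 or NIH3T3 cells were seeded at 5.0 × 10⁴/well. They were exposed to 4 μM ligand, or 0.1% DMSO as vehicle, every 5 days. Cells were counted and reseeded at half the population over 15 days, and population versus time was plotted.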

[12] = tested on: Nucleic Acid; assay: Binding affinity to human d[G3(T2AG3)3] G-quadruplex DNA assessed as change in structure in CD spectral profile in LiCl+ Na+ buffer by CD spectroscopy; type: nucleic-acid assay; procedure, shortened: as §5
[13] = tested on: Nucleic Acid; assay: Binding affinity to human d[G3(T2AG3)3] G-quadruplex DNA assessed as change in melting temperature at 10 uM in LiCl-Na buffer; type: nucleic-acid assay
Procedure, shortened: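 CD melting of Hum21 G4DNA (4 μM strand) preformed by heating at 90 °C for 5 min then slow cooling over 24 h in 100 mM LiCl, 10 mM sodium cacodylate, 0.1 mM EDTA, pH 7.4. Ligand added at [ligand]/[DNA] r = 5. Melting followed at 295 nm. ΔTm is ligand-bound minus free Tm, average of two runs.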

[14] = tested on: Nucleic Acid; assay: Binding affinity to human d[G3(T2AG3)3] G-quadruplex DNA in 100 mM KCl buffer by CD spectroscopy; type: nucleic-acid assay
Procedure, shortened: (§7)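 CD spectral titration of preformed Hum21 G4DNA (4 μM) in 10 mM Tris-HCl, 100 mM KCl, 0.1 mM EDTA, pH 7.4. Ligand was added at 0–160 μM in 20 μM increments. The induced CD band was followed.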

[15] = tested on: HEK-293T; assay: Cytotoxicity in transformed HEK293T cells incubated for 6 to 48 hrs by MTT assay; type: functional, cell-based; details: Homo sapiens; procedure, shortened: as §3
[16] = tested on: Nucleic Acid; assay: Binding affinity to human d[G3(T2AG3)3] G-quadruplex DNA assessed as change in melting temperature at 20 uM in KCl buffer; type: nucleic-acid assay
Procedure, shortened: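 CD melting of preformed Hum21 G4DNA (2 μM) in 10 mM Tris-HCl, 100 mM KCl, 0.1 mM EDTA, read at 292 nm. Ligand added at r = 10. ΔTm is bound minus free Tm, average of two runs.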

[17] = tested on: Nucleic Acid; assay: Binding affinity to human d[G3(T2AG3)3] G-quadruplex DNA assessed as change in structure in CD spectral profile in 100 mM KCl buffer by CD spectroscopy; type: nucleic-acid assay; procedure, shortened: as §7
[18] = tested on: HeLa; assay: Cytotoxicity in human HeLa cells incubated for 6 to 48 hrs by MTT assay; type: functional, cell-based; procedure, shortened: as §1
[19] = tested on: Nucleic Acid; assay: Binding affinity to human d[G3(T2AG3)3] G-quadruplex DNA assessed as change in melting temperature at 20 uM in NaCl buffer; type: nucleic-acid assay
Procedure, shortened: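 CD melting at 295 nm of Hum21 G4DNA (2 μM strand) preformed in 10 mM Tris-HCl, 100 mM NaCl, 0.1 mM EDTA. Ligand at r = 10. ΔTm is complexed minus free Tm, mean of two experiments.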

[20] = tested on: A549; assay: Cytotoxicity in human A549 cells at 4 uM up to 15 days […]; type: functional; procedure, shortened: as §6
[21] = tested on: NIH3T3; assay: Cytotoxicity in mouse NIH/3T3 cells at 4 uM up to 15 days […]; type: cell-based; details: nih3t3, 360 h; procedure, shortened: as §6
[22] = tested on: Nucleic Acid; assay: Binding affinity to human d[G3(T2AG3)3] G-quadruplex DNA by UV-vis titration based assay; type: nucleic-acid assay; procedure, shortened: as §4
[23] = tested on: Nucleic Acid; assay: Binding affinity to human d[G3(T2AG3)3] G-quadruplex DNA assessed formation of G-quadruplex parallel strands in 100 mM KCl buffer by CD spectroscopy; type: nucleic-acid assay
Procedure, shortened: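 Hum21 (4 μM strand) was heated at 90 °C for 5 min together with ligand (40 μM), then cooled slowly in 100 mM KCl buffer (10 mM Tris-HCl, 0.1 mM EDTA, pH 7.4). CD spectra were recorded to assign parallel or antiparallel topology.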

Sequence of Telomerase reverse transcriptase (O14746 whole entry): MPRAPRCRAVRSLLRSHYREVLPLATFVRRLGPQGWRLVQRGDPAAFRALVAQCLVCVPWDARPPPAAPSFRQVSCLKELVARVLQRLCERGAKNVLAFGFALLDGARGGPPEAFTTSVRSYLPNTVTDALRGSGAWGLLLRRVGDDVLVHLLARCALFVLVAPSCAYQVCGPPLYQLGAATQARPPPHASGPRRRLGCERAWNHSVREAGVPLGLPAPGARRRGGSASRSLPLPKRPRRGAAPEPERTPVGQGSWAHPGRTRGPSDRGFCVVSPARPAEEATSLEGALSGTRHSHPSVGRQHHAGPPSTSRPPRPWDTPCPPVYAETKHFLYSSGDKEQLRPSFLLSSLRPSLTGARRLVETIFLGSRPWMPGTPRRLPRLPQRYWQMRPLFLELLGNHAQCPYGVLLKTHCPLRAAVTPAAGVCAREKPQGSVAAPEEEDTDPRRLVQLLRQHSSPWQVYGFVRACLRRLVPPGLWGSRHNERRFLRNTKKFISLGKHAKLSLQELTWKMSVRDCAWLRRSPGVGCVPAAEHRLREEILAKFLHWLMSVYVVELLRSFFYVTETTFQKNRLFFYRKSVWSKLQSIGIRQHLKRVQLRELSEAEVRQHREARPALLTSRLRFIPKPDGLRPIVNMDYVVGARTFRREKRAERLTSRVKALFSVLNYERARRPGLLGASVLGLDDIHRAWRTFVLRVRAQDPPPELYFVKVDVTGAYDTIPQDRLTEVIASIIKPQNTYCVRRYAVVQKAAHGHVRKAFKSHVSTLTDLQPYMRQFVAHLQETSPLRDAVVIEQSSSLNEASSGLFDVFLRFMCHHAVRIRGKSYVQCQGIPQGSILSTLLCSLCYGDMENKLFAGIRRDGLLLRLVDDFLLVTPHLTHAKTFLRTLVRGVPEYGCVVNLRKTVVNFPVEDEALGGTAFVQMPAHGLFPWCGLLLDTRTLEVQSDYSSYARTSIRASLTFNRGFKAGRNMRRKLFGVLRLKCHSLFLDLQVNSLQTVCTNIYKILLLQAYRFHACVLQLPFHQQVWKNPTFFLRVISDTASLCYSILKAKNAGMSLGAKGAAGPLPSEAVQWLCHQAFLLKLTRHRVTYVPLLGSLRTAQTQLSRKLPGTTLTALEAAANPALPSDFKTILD

Compound | Activity [1] | ΔTm [2] [°C] | Activity [3] | Activity [4] | IC50 [5] [µM] | Activity [6] | Activity [7] | Ratio [8] | Activity [9] | Activity [10] | Activity [11] | Activity [12] | ΔTm [13] [°C] | Activity [14] | Activity [15] | ΔTm [16] [°C] | Activity [17] | Activity [18] | ΔTm [19] [°C] | Activity [20] | further results
CN1CCN(c2ccc3nc(-c4ccc5c(c4)CN4CN5Cc5cc(-c6nc7ccc(N8CCN(C)CC8)cc7[nH]6)ccc54)[nH]c3c2)CC1 | Active | 15 | inactive | Toxic | 34.7 | Toxic | inactive | 100 | Active | Active | 100% | inactive | 9.3 | Active | Active | 8 | inactive | Active | 9 | 100% | Activity [21]: Toxic; Kapp [22]: 1.4 ×10⁵ /M; Activity [23]: Active
OCCN1CCN(c2ccc3nc(-c4ccc5c(c4)CN4CN5Cc5cc(-c6nc7ccc(N8CCN(CCO)CC8)cc7[nH]6)ccc54)[nH]c3c2)CC1 | Active | 17 | inactive | Toxic | 14.5 | Toxic | Active | 100 | Active | Active | Active | inactive | 9.5 | Active | Active | 10 | inactive | Active | 11 | Active | Activity ([20]; record 2): 100%; Activity [21]: Toxic; Kapp [22]: 4.2 ×10⁵ /M; Activity [23]: Active
